Source: ChEMBL document CHEMBL4814000, “Discovery of β-carboline-(phenylsulfonyl)furoxan hybrids as potential anti-breast cancer agents” (Bioorg Med Chem Lett, 2021)
Calls of active or inactive are those of the source. No cut-off for these calls is given here.

Assays:
[1] = tested on: MDA-MB-231; assay: Induction of apoptosis in human MDA-MB-231 cells assessed as necrotic cells at 0.6 uM incubated for 72 hrs by annexin V-FITC staining based flow cytometry (reference value: 1.05%); type: functional
[2] = tested on: MDA-MB-231; assay: Induction of DNA damage in human MDA-MB-231 cells assessed as increase olive tail moment measured at 0.15 to 0.6 uM after 72 hrs by neutral comet assay; type: functional, cell-based; conditions: dose 0.15-0.6 µM
Method in brief: (§1)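 Neutral comet assay for double-strand breaks in MDA-MB-231 cells incubated 72 h; head DNA%, tail DNA%, tail moment and Olive tail moment scored, the moments in arbitrary units; mean ± SD of three independent experiments, p < 0.05 versus control.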

[3] = tested on: MDA-MB-231; assay: Induction of DNA damage in human MDA-MB-231 cells assessed as increase in tail DNA measured at 0.15 to 0.6 uM after 72 hrs by neutral comet assay; type: functional, cell-based; conditions: dose 0.15-0.6 µM; method in brief: as §1
[4] = Nitric oxide releasing activity assessed as amount of NO release measured up to 24 hrs by Griess assay; type: functional; conditions: time hrs <=24
Method in brief: (§2)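 Griess assay measuring NO released by compounds in vitro over time; values are averages of three independent experiments.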

[5] = Nitric oxide releasing activity assessed as amount of NO release measured at 3 hrs by Griess assay; type: functional; method in brief: as §2
[6] = tested on: MDA-MB-231; assay: Induction of apoptosis in human MDA-MB-231 cells assessed as early apoptotic cells at 0.15 uM incubated for 72 hrs by annexin V-FITC staining based flow cytometry (reference value: 3.42%); type: functional
[7] = tested on: MDA-MB-231; assay: Induction of DNA damage in human MDA-MB-231 cells assessed as double-strand DNA breaks measured at 0.15 to 0.6 uM after 72 hrs by neutral comet assay; type: functional, cell-based; conditions: dose 0.15-0.6 µM; method in brief: as §1
[8] = tested on: MDA-MB-231; assay: Antiproliferative activity against human MDA-MB-231 cells assessed as reduction in cell viability incubated for 72 hrs by CCK-8 assay; type: functional, cell-based; conditions: MDA-MB-231, 72 h
Method in brief: (§3)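 CCK-8 viability assay on MCF-7 or MDA-MB-231 cells after 72 h compound exposure; IC50 taken as half inhibitory concentration, reported as mean ± SD of three independent experiments.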

[9] = tested on: MDA-MB-231; assay: Induction of cell cycle arrest in human MDA-MB-231 cells assessed as accumulation of cells at G1 phase at 0.15 uM after 72 hrs by propidium iodide staining based flow cytometry (reference value: 51.97 %); type: functional
Method in brief: (§4)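 Cell cycle: MDA-MB-231 cells held 72 h at 0, 0.15, 0.3 or 0.6 μM, harvested, PI-stained and analysed by flow cytometry for G1, S and G2/M percentages.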

[10] = tested on: MDA-MB-231; assay: Induction of DNA damage in human MDA-MB-231 cells assessed as increase in tail moment measured at 0.15 to 0.6 uM after 72 hrs by neutral comet assay; type: functional, cell-based; conditions: dose 0.15-0.6 µM; method in brief: as §1
[11] = tested on: MDA-MB-231; assay: Induction of cell cycle arrest in human MDA-MB-231 cells assessed as accumulation of cells at S phase at 0.6 uM after 72 hrs by propidium iodide staining based flow cytometry (reference value: 37.12 %); type: functional; method in brief: as §4
[12] = tested on: MDA-MB-231; assay: Induction of apoptosis in human MDA-MB-231 cells assessed as late apoptotic cells at 0.3 uM incubated for 72 hrs by annexin V-FITC staining based flow cytometry (reference value: 1.67%); type: functional
[13] = tested on: MDA-MB-231; assay: Induction of cell cycle arrest in human MDA-MB-231 cells assessed as accumulation of cells at G2/M phase at 0.15 uM after 72 hrs by propidium iodide staining based flow cytometry (reference value: 10.90 %); type: functional; method in brief: as §4
[14] = tested on: MDA-MB-231; assay: Induction of cell cycle arrest in human MDA-MB-231 cells assessed as accumulation of cells at S phase at 0.3 uM after 72 hrs by propidium iodide staining based flow cytometry (reference value: 37.12 %); type: functional; method in brief: as §4
[15] = tested on: MDA-MB-231; assay: Induction of apoptosis in human MDA-MB-231 cells assessed as viable cells at 0.6 uM incubated for 72 hrs by annexin V-FITC staining based flow cytometry (reference value: 93.86%); type: functional; conditions: read-out: Activity
[16] = tested on: MDA-MB-231; assay: Induction of cell cycle arrest in human MDA-MB-231 cells assessed as accumulation of cells at G1 phase at 0.6 uM after 72 hrs by propidium iodide staining based flow cytometry (reference value: 51.97 %); type: functional; method in brief: as §4
[17] = tested on: MDA-MB-231; assay: Induction of ROS generation in human MDA-MB-231 cells at 0.6 uM incubated for 72 hrs by DCFH-DA staining-based flow cytometric analysis (reference value: 3.04 %); type: functional
Method in brief: (§5)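 MDA-MB-231 cells exposed 72 h, then loaded with DCFH-DA and read on a FACScan flow cytometer as percent DCFH-DA-positive cells against DMSO-treated control; mean ± SD of three independent experiments.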

[18] = tested on: MDA-MB-231; assay: Induction of cell cycle arrest in human MDA-MB-231 cells assessed as accumulation of cells at G2/M phase at 0.6 uM after 72 hrs by propidium iodide staining based flow cytometry (reference value: 10.90 %); type: functional; method in brief: as §4
[19] = tested on: MDA-MB-231; assay: Inhibition of cell adhesion in human MDA-MB-231 cells measured for 24 hrs by phase-contrast microscope method; type: functional, cell-based; conditions: dose 0.15-0.6 µM
Method in brief: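 Adhesion: MDA-MB-231 cells incubated with 0, 0.15, 0.3 or 0.6 μM, non-adherent cells washed off with PBS, attached cells counted by phase contrast microscopy; mean ± SD of three independent experiments.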

[20] = tested on: MDA-MB-231; assay: Induction of apoptosis in human MDA-MB-231 cells assessed as necrotic cells at 0.3 uM incubated for 72 hrs by annexin V-FITC staining based flow cytometry (reference value: 1.05%); type: functional
[21] = tested on: MDA-MB-231; assay: Induction of DNA damage in human MDA-MB-231 cells assessed as reduction in head DNA measured at 0.15 to 0.6 uM after 72 hrs by neutral comet assay; type: functional, cell-based; conditions: dose 0.15-0.6 µM; method in brief: as §1
[22] = tested on: MDA-MB-231; assay: Induction of apoptosis in human MDA-MB-231 cells assessed as late apoptotic cells at 0.6 uM incubated for 72 hrs by annexin V-FITC staining based flow cytometry (reference value: 1.67%); type: functional
[23] = tested on: MDA-MB-231; assay: Induction of apoptosis in human MDA-MB-231 cells assessed as viable cells at 0.3 uM incubated for 72 hrs by annexin V-FITC staining based flow cytometry (reference value: 93.86%); type: functional; conditions: read-out: Activity
[24] = tested on: MDA-MB-231; assay: Antiinvasive activity against human MDA-MB-231 cells assessed as reduction in invasion incubated for 24 hrs by crystal violet staining based transwell assay; type: functional, cell-based; conditions: dose microM <=0.6, time 24.0 hrs
Method in brief: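 Transwell: MDA-MB-231 cells seeded in chambers with 0, 0.15, 0.3 or 0.6 μM for 24 h; cells crossing stained with crystal violet, imaged and counted; mean ± SD of three independent experiments.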

[25] = tested on: MDA-MB-231; assay: Inhibition of cell migration in human MDA-MB-231 cells assessed as inhibition of wound healing rate measured for 24 hrs by phase contrast microscopy; type: functional, cell-based
Method in brief: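 Wound-healing: scratches made with pipette tips across MDA-MB-231 monolayers, then 24 h incubation at 0, 0.15, 0.3 or 0.6 μM; closure imaged by phase contrast microscopy and expressed as wound-healing rate; mean ± SD of three independent experiments.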

[26] = tested on: MDA-MB-231; assay: Induction of apoptosis in human MDA-MB-231 cells assessed as early apoptotic cells at 0.3 uM incubated for 72 hrs by annexin V-FITC staining based flow cytometry (reference value: 3.42%); type: functional
[27] = tested on: MDA-MB-231; assay: Induction of apoptosis in human MDA-MB-231 cells assessed as necrotic cells at 0.15 uM incubated for 72 hrs by annexin V-FITC staining based flow cytometry (reference value: 1.05%); type: functional
[28] = tested on: MDA-MB-231; assay: Induction of apoptosis in human MDA-MB-231 cells assessed as viable cells at 0.15 uM incubated for 72 hrs by annexin V-FITC staining based flow cytometry (reference value: 93.86%); type: functional; conditions: read-out: Activity
[29] = tested on: MDA-MB-231; assay: Induction of apoptosis in human MDA-MB-231 cells assessed as late apoptotic cells at 0.15 uM incubated for 72 hrs by annexin V-FITC staining based flow cytometry (reference value: 1.67%); type: functional
[30] = tested on: MDA-MB-231; assay: Induction of cell cycle arrest in human MDA-MB-231 cells assessed as accumulation of cells at G1 phase at 0.3 uM after 72 hrs by propidium iodide staining based flow cytometry (reference value: 51.97 %); type: functional; method in brief: as §4
[31] = tested on: MDA-MB-231; assay: Induction of apoptosis in human MDA-MB-231 cells assessed as early apoptotic cells at 0.6 uM incubated for 72 hrs by annexin V-FITC staining based flow cytometry (reference value: 3.42%); type: functional
[32] = tested on: MDA-MB-231; assay: Induction of cell cycle arrest in human MDA-MB-231 cells assessed as accumulation of cells at G2/M phase at 0.3 uM after 72 hrs by propidium iodide staining based flow cytometry (reference value: 10.90 %); type: functional; method in brief: as §4
[33] = tested on: MDA-MB-231; assay: Induction of ROS generation in human MDA-MB-231 cells incubated for 72 hrs by DCFH-DA staining-based flow cytometric analysis relative to control; type: functional, cell-based; conditions: dose microM <=0.6, time 72.0 hrs; method in brief: as §5
[34] = tested on: MDA-MB-231; assay: Induction of cell cycle arrest in human MDA-MB-231 cells assessed as accumulation of cells at S phase at 0.15 uM after 72 hrs by propidium iodide staining based flow cytometry (reference value: 37.12 %); type: functional; method in brief: as §4
[35] = tested on: MCF7; assay: Antiproliferative activity against human MCF7 cells assessed as reduction in cell viability incubated for 72 hrs by CCK-8 assay; type: functional, cell-based; conditions: MCF7, 72 h; method in brief: as §3

With `COc1ccc(-c2nc(C(=O)NCCCOc3no[n+]([O-])c3S(=O)(=O)c3ccccc3)cc3c2[nH]c2ccccc23)cc1` the Activity [1] was 1.61%, the Activity [2] was “Active” and the Activity [3] was “Active”. The Activity [4] was “Active”, the Activity [5] was 65 µM/L and the Activity [6] was 8.28%. For the same compound, the Activity [7] was “Active”, the IC50 [8] was 620 nM and the Activity [9] was 50.54%. The Activity [10] was “Active”, the Activity [11] was 35.87% and the Activity [12] was 9.92%. For the same compound, the Activity [13] was 13.64%, the Activity [14] was 37.2% and the viability at 0.6 µM [15] was 44.2%. It also gave an Activity [16] of 40.59%, an Activity [17] of 51.62% and an Activity [18] of 23.54%. The inhibition [19] was “Dose-Dependent Effect”, the Activity [20] was 3.7% and the Activity [21] was “Active”. The Activity [22] was 24.3%, the viability at 0.3 µM [23] was 72.3% and the Activity [24] was “Active”. The inhibition [25] was “Dose-Dependent Effect”, the Activity [26] was 14.07% and the Activity [27] was 3.68%. The viability at 0.15 µM [28] was 83.6%, the Activity [29] was 4.39% and the Activity [30] was 42.88%. For the same compound, the Activity [31] was 29.88%, the Activity [32] was 19.92% and the Activity [33] was “Dose-Dependent Effect”. It also gave an Activity [34] of 35.82% and an IC50 [35] of 890 nM.
